Rows were chosen to be rich in hits. Some 1.6% of all compounds tested hit in one or more screens of this group.
PG9 binder = PG9 antibody binding by small molecule. actives 0.43% (n = 360,000). TR-FRET gp120-PG9 antibody binding. inhibition, % at 6.7 µM; in the data active = inhibition above about 8.5%
NR1D1 modulator = modulators of human Rev-erb alpha DNA binding. P20393. Rev-erbα–FITC-DNA binding, fluorescence polarization, 90 min. activity, % at 10 µM. actives 0.79% (n = 370,000). AID 1259318;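 active = activity above about 14%, limit read from the data; passing the limit was not always enough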;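 also: 0% = DMSO wells with 35 nM protein and 100% = DMSO wells with 750 nM protein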
NR2E3 ag-1 = agonists of human NR2E3 nuclear receptor; Q9Y5X4; CHO-S Gal4-NCOR/VP16-NR2E3 two-hybrid, luciferase; inhibition of corepressor binding, % at 3.98 µM; actives 0.35% (n = 360,000); AID 602229;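 active = inhibition above the mean of all tested compounds plus 3 SD, cut at about 70% in these data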;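 also: 0% = DMSO with NR2E3 transfected cells and 100% = cells lacking NR2E3 construct; higher means lower luciferase signal from less NR2E3 corepressor binding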
Target sequence (Q9Y5X4 whole entry, looked up, the tested form may be a part): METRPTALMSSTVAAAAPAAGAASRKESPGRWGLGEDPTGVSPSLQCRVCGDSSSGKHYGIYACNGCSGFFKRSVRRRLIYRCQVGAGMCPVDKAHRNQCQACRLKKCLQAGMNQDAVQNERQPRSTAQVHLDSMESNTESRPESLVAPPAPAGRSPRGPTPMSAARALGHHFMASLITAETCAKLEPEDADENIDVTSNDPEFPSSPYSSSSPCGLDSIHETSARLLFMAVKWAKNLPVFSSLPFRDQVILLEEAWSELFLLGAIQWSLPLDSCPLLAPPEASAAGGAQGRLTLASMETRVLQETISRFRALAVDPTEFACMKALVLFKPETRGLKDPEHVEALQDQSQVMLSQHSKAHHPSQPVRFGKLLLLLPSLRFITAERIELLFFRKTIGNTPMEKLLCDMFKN
NR2E3 ag-2 = NR2E3 (human) agonism; actives 0.12% (n = 320,000); Q9Y5X4; inhibition of corepressor binding, % at 4.78 µM; GST-NR2E3/biotin-RetCOR TR-FRET, 1536-well; AID 2300;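 active = percent inhibition above the cutoff of mean plus 3 SD of all tested compounds, set per screening campaign, cut at about 20% in these data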;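 also: 0% = DMSO wells and 100% = biotin wells as full block of FRET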
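Material: NR2E3–RetCOR corepressor complex / Incubation: Compound–protein incubation for 5 h at 4 °C / Dosing: compound at 4.8 µM, single dose / Detection: time-resolved FRET / Benchmarks: high control biotin, low control 0.6% DMSO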
VLA-4 inh = inhibition in a human VLA-4 binding assay; P13612; VLA-4 expressing cells, ligand binding flow cytometry; inhibition, % (about 7 µM as worked out from the volumes in the protocol); actives 0.2% (n = 330,000); AID 2557; in the data active = inhibition above about 50%
Rev-erbA confirm = Rev-erb alpha (human) modulation, hit confirmation. Rev-erb alpha FITC-DNA binding, fluorescence polarization, 90 min. AID 1259319. activation, % at 25 µM. actives 61% (n = 3,000). shares compounds with NR1D1 modulator;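 active = activation at or above a set limit, or at least 3 SD above the negative control mean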;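 also: 0% = 35 nM protein with DMSO and 100% = 750 nM protein high control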
RORg DNA counter = affects RORgamma DNA binding in a Rev-erb alpha counter-screen; shares compounds with NR1D1 modulator; purified RORgamma protein-FITC-DNA binding, fluorescence polarization; IC50, µM; actives 8% (n = 910); AID 1259320;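 active = Compounds whose fitted half-maximal concentration for disrupting protein-DNA binding is below 10 micromolar; the record names Rev-erb in its text, so the target is in doubt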
* marks the source's active call; other numbers are inactive results; i = inactive; nt = not tested or not shown; ! = not active in a repeat.

SMILES | PG9 binder | NR1D1 modulator | NR2E3 ag-1 | NR2E3 ag-2 | VLA-4 inh | Rev-erbA confirm | others
O=C(OCc1ccc(Br)cc1)c1cc([N+](=O)[O-])ccc1N1CCOCC1 | -2 | 3 | -37 | nt | nt | nt
O=P(O)(O)OCC(O)CO (stereo not drawn) | nt | -1 | nt | nt | nt | nt
O=C(CSc1nnc(COc2ccc(Cl)cc2)n1Cc1ccco1)Nc1ccc2c(c1)OCO2 | nt | 5 | nt | nt | nt | nt
Cn1nnnc1Sc1ncnc2scc(-c3cc4ccccc4o3)c12 | -2 | 0 | 22 | 0 | 0 | nt
O=C(COc1ccc([N+](=O)[O-])cc1)N(Cc1ccccc1)Cc1ccccc1 | 0 | 3 | -12 | -1 | -7 | nt
COc1ccc(S(=O)(=O)Nc2ccc3cn[nH]c3c2)cc1C | -1 | -1 | -12 | 3 | -4 | nt
CC(C)CSc1ncccc1-c1nc2ccccc2[nH]1 | nt | 17* | nt | nt | nt | 11*
O=c1c(S(=O)(=O)c2ccc(Cl)cc2)cn(Cc2ccccc2F)c2ccc(F)cc12 | 1 | 6 | -18 | 0 | 10 | nt
COc1ccccc1NS(=O)(=O)c1ccc(-c2cnc(C3CC3)o2)cc1 | 0 | 3 | 38 | -2 | 10 | nt
O=C(OCC(=O)c1c[nH]c2ccccc12)c1cc(Br)ccc1O | 2 | 42* | -59 | 1 | 4 | 41* | RORg DNA counter=>40
CCOC(=O)N1CCN(c2c(-c3ccccc3)c3cc(Cl)ccc3[nH]c2=O)CC1 | 1 | 33* | 32 | 6 | 0 | -1
CSc1ccc(SC2CN(Cc3ccc(C)cc3)S(=O)(=O)C2)cc1 (stereo not drawn) | 2 | 25* | nt | nt | nt | 28* | RORg DNA counter=>40
CCOC(=O)c1c(-c2ccccc2)csc1NC(=O)/C(C#N)=C/c1ccc(O)c(OC)c1 | 2 | 26* | -1 | -2 | i | 36* | RORg DNA counter=>40
COc1ccc(S(=O)(=O)N2CCc3ccccc32)cc1C(=O)Nc1ccc(NC(C)=O)cc1 | 1 | 58* | -27 | nt | 3 | 41* | RORg DNA counter=>40
COc1ccccc1-c1ccc2c(c1)C(C)(Cc1ccccc1C#N)C(=O)N2 (stereo not drawn) | 0 | 48* | 33 | nt | nt | 42* | RORg DNA counter=>40
CC(C)(C)c1nnc(NC(=S)Nc2ccccc2)s1 | -2 | 6 | 12 | 9 | 20 | nt
CCC(C)NC(=O)c1ccc2nc(Cc3ccc(OC)cc3)oc2c1 (stereo not drawn) | -1 | 2 | -19 | 0 | 1 | nt
COC(=O)Cn1c(=O)c(=O)n(CC(=O)OC)c2ccccc21 | -3 | -6 | -7 | 0 | 5 | nt
O=C(CSc1nc(-c2ccco2)cc(C(F)(F)F)n1)NN1CCOCC1 | -1 | 0 | -12 | -5 | 8 | nt
CN(C)[C@@H]1CCN(c2ccc3c(c2)O[C@@H]2CCN(C2)S3(=O)=O)C1 | nt | 2 | nt | nt | nt | nt
C[C@@H]1CCN(C2CC2)S(=O)(=O)c2ccc(N3CC[C@H](O)C3)cc2O1 | nt | -3 | nt | nt | nt | nt
CC(=O)N1[C@@H](CO)[C@@H](c2ccc(-c3cccc(F)c3)cc2)[C@@H]1CNCC1CCC1 | nt | 9 | nt | nt | nt | nt
COC(=O)Nc1cc(C)nc2ccccc12 | 1 | -1 | 18 | 2 | 5 | nt
Cc1[nH]nc2nc(SCC(=O)NCCC3=CCCCC3)n(-c3ccc(Br)cc3)c(=N)c12 | 1 | 29* | -7 | 4 | -1 | 30* | RORg DNA counter=>40
COc1ccc(-c2c(C(F)(F)F)oc3cc(OCC(=O)Nc4ccccc4C(F)(F)F)ccc3c2=O)cc1OC | -2 | 37* | -29 | 2 | -7 | 20*
SMILES | PG9 binder | NR1D1 modulator | NR2E3 ag-1 | NR2E3 ag-2 | VLA-4 inh | Rev-erbA confirm | others
O=C(CSc1nnc(-c2ccc3c(c2)OCO3)n1-c1ccccc1)c1ccccc1 | -1 | 25* | -4 | -7 | -12 | 18*
O=C(CCCn1c(=S)[nH]c2cc3c(cc2c1=O)OCO3)NCCc1ccc(Cl)cc1 | 4 | 18 | 15 | nt | nt | nt
CC(=O)Nc1ccc(/C=C/COC(C)=O)cc1C | nt | -9 | nt | nt | nt | nt
O=S(=O)(c1cccc2nsnc12)N1CCNCC1 | -1 | 25* | -32 | 2 | 9 | -5
COC(=O)c1ccc2nc(Nc3nc4ccc(F)cc4s3)sc2c1 | 2 | 48* | 27 | -1 | -6 | 54*
O=C1C[C@H](c2ccc3ccccc3c2)N=C2N1/C(=C\c1ccccc1)[C@@H](c1ccccc1C(F)(F)F)N2Cc1ccc2c(c1)OCO2 | nt | 4 | nt | nt | nt | nt
CCOc1ccc(C(=O)Nc2cc(C)c3c(=O)oc4ccccc4c3n2)cc1 | 0 | 55* | -6 | -1 | 3 | 18*
O=C(CNC(=O)c1cc(=O)[nH]c2ccc(S(=O)(=O)N3CCOCC3)cc12)Nc1ccc(F)c(F)c1 | 0 | 0 | -26 | nt | nt | nt
CNc1nc2c(-c3ccc(Cl)cc3)nnn2c2ccccc12 | 2 | 18* | 9 | 0 | 3 | 16
CC(=O)[C@@]1(O)CCC2C3C[C@H](C)C4=CC(=O)C=CC4(C)[C@@]3(F)[C@@H](O)C[C@@]21C (stereo partly drawn) | nt | 6 | nt | nt | nt | nt
CCN(CC)C(=O)CSc1nnc2nnc3cc(OC)ccc3n12 | -1 | 21* | -12 | 1 | 3 | 10
c1ccc(Cn2ccc3ccc(-c4ccc5ccn(Cc6cccc(Oc7ccccc7)c6)c5c4)cc32)cc1 | nt | 0 | nt | nt | nt | nt
COCCCn1c(C(=O)NCCC2=CCCCC2)cc2c(=O)n3cccc(C)c3nc21 | 1 | 62* | -16 | -1 | -8 | 40* | RORg DNA counter=>40
O=C(O[C@H]1CC[C@@]23CCCN2C(=O)CCC[C@H]3C1)N1CCOCC1 | nt | 0 | nt | nt | nt | nt
COC(=O)c1ccccc1NC(=O)CSc1nc(C)cc(C)n1 | -1 | 7 | 16 | 4 | -10 | nt
COc1ccccc1N1C(=O)c2cccc3c(N(C)CCO)ccc(c23)C1=O | -5 | 30* | 3 | -4 | -16 | 37* | RORg DNA counter=>40
C=CCN1C=CC(=CC=C(C#N)C#N)C=C1 | -10 | 32* | -8 | -11 | -12 | 22*
CC(C)c1nc2sc3c(=O)[nH]cnc3c2c2c1CCCC2 | 0 | 25* | -24 | 0 | -9 | 0
Cc1ccc(C(=O)CSc2nc3ccccc3c(=O)n2-c2ccccc2)s1 | 29* | 49* | -12 | -3 | -15 | 35* | RORg DNA counter=>40
CN1C(=S)SC(/[N+]([O-])=C/c2c(F)cccc2Cl)C1(C)C (stereo not drawn) | 0 | 5 | -3 | 5 | 4 | nt
COc1ccc(NC(=O)c2oc3ccccc3c2NC(=O)COc2ccccc2OC)c(OC)c1 | -2 | 42* | -9 | 0 | -3 | 31*
COc1cc(NC(=O)c2nccn2C)cc(C(=O)Nc2cccc(C(F)(F)F)c2)c1 | -2 | 19*! | -29 | 3 | 0 | 15*
Cc1cc2nc(/C(C#N)=C\c3ccc(-c4ccccc4C(=O)O)o3)[nH]c2cc1C | -13 | 42* | 2 | 3 | -19 | 30*

Screening data deposited in PubChem BioAssay by several laboratories.
